The term CC50 denotes the concentration at which the toxic effect on the cells reaches its halfway point. The inhibition is the relative decrease from the control value, in per cent.

In data set [1] the test system is HepG2 cells (Homo sapiens). The experiment in a line: Cytotoxicity against human HepG2 cells at 40 uM supplemented with fresh medium containing compound every 3 days for 9 days measured post-last dose.
A short description of data set [2]: Cytotoxicity against human HepG2 cells after 3 days by MTT assay. In kind it is cell-based. The method in brief: (§1)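 HepG2 cells were exposed to compound for 3 or 9 days and viability was read by MTT assay. CC50 is the concentration causing 50% cytotoxicity. Results are mean ± SD of three experiments.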
(Formazan colour is commonly taken as a measure of viable cells.)

Data set [3] deals with Hepatitis B virus. The experiment in a line: Antiviral activity against Hepatitis B virus infected in human HepG2.2.15 cells assessed as inhibition of intracellular HBV DNA replication at 10 uM supplemented with fresh medium containing compound every 3 days for 6 days measured post-last dose by FQ-PCR analysis relative to control. In kind it is functional. Put shortly: (§2)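 HepG2.2.15 cultures were treated at 10, 20 or 40 µM for 3, 6 and 9 days. Both intracellular and extracellular HBV DNA levels were then determined and compared with untreated cells.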

The nature of data set [4]: Cytotoxicity against human HepG2 cells supplemented with fresh medium containing compound every 3 days for 9 days measured post-last dose by MTT assay. It is filed as cell-based. The method in brief: as §1
Data set [5] has as its system HepG2 cells (Homo sapiens). The experiment in a line: Cytotoxicity against human HepG2 cells at 40 uM supplemented with fresh medium containing compound every 3 days for 9 days measured post-last dose. This is another data set of the same source.
The subject of data set [6] is Hepatitis B virus. The experiment in a line: Antiviral activity against lamivudine-resistant Hepatitis B virus harboring L180M/M204V mutant infected in human HepG2.2.15 cells assessed as inhibition of intracellular HBV DNA replication at 40 uM supplemented with fresh medium containing compound every 3 days for 9 days measured post-last dose by FQ-PCR analysis relative to control. It is filed as functional. The method in brief:
(§3)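 Lamivudine-resistant cell line transfected with the L180M/M204V mutant, exposed to 10, 20 or 40 µM for 3, 6 or 9 days. Intracellular and extracellular HBV DNA levels measured.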

For data set [7], the system named is Hepatitis B virus. The experiment in a line: Antiviral activity against Hepatitis B virus infected in human HepG2.2.15 cells assessed as inhibition of HBeAg secretion at 20 uM supplemented with fresh medium containing compound every 3 days for 6 days and measured on day 9 by ELISA relative to control. It is filed as functional. Put shortly: (§4)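 HepG2.2.15 cells were exposed to compound for up to 9 days. The initial screen used 20 µM for 9 days, with lamivudine (20 µM) as positive control. Follow-up used 10, 20 or 40 µM sampled at days 3, 6 and 9. HBsAg and HBeAg were quantified in culture supernatant by ELISA and compared with a no-drug control. Results are mean ± SD of three experiments.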

Data set [8] relates to Hepatitis B virus. The experiment in a line: Antiviral activity against Hepatitis B virus infected in human HepG2.2.15 cells assessed as inhibition of HBsAg secretion at 20 uM supplemented with fresh medium containing compound every 3 days for 6 days and measured on day 9 by ELISA relative to control. It is filed as functional. Put shortly:
as §4
A general note: ELISA stands for enzyme-linked immunosorbent assay.

The test system of data set [9] is Hepatitis B virus. The experiment in a line: Antiviral activity against Hepatitis B virus infected in human HepG2.2.15 cells assessed as inhibition of extracellular HBV DNA replication at 40 uM supplemented with fresh medium containing compound every 3 days for 9 days measured post-last dose by FQ-PCR analysis relative to control. It is filed as functional. Put shortly:
as §2

Data set [10] has as its system Hepatitis B virus. The experiment in a line: Antiviral activity against Hepatitis B virus infected in human HepG2.2.15 cells assessed as inhibition of intracellular HBV DNA replication at 40 uM supplemented with fresh medium containing compound every 3 days for 6 days measured post-last dose by FQ-PCR analysis relative to control. It is filed as functional. The method in brief:
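HepG2.2.15 cells exposed to 10, 20 or 40 µM for 3, 6 or 9 days; intracellular and extracellular HBV DNA levels measured.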

In data set [11] the test system is Hepatitis B virus. The experiment in a line: Antiviral activity against lamivudine-resistant Hepatitis B virus harboring L180M/M204V mutant infected in human HepG2.2.15 cells assessed as inhibition of extracellular HBV DNA replication at 40 uM supplemented with fresh medium containing compound every 3 days for 6 days measured post-last dose by FQ-PCR analysis relative to control. In kind it is functional. The method in brief: as §3

The test system of data set [12] is Hepatitis B virus. The experiment in a line: Antiviral activity against Hepatitis B virus infected in human HepG2.2.15 cells assessed as inhibition of intracellular HBV DNA replication at 20 uM supplemented with fresh medium containing compound every 3 days for 6 days measured post-last dose by FQ-PCR analysis relative to control. In kind it is functional. Put shortly:
as §2

For data set [13], the system named is Hepatitis B virus. The experiment in a line: Antiviral activity against Hepatitis B virus infected in human HepG2.2.15 cells assessed as inhibition of extracellular HBV DNA replication at 10 uM supplemented with fresh medium containing compound every 3 days for 6 days measured post-last dose by FQ-PCR analysis relative to control. In kind it is functional. Put shortly:
as §2

The subject of data set [14] is Hepatitis B virus. The experiment in a line: Antiviral activity against lamivudine-resistant Hepatitis B virus harboring L180M/M204V mutant infected in human HepG2.2.15 cells assessed as inhibition of extracellular HBV DNA replication at 40 uM measured on day 3 by FQ-PCR analysis relative to control. In kind it is functional. To be noted: HepG2.2.15, 72 h. Put shortly:
as §3

Data set [15] concerns Hepatitis B virus. The experiment in a line: Antiviral activity against lamivudine-resistant Hepatitis B virus harboring L180M/M204V mutant infected in human HepG2.2.15 cells assessed as inhibition of extracellular HBV DNA replication at 10 uM supplemented with fresh medium containing compound every 3 days for 9 days measured post-last dose by FQ-PCR analysis relative to control. It is filed as functional. The method in brief:
as §3

Data set [16] concerns Hepatitis B virus. The experiment in a line: Antiviral activity against lamivudine-resistant Hepatitis B virus harboring L180M/M204V mutant infected in human HepG2.2.15 cells assessed as inhibition of intracellular HBV DNA replication at 40 uM supplemented with fresh medium containing compound every 3 days for 6 days measured post-last dose by FQ-PCR analysis relative to control. It is filed as functional. The method in brief:
as §3

The subject of data set [17] is Hepatitis B virus. The experiment in a line: Antiviral activity against lamivudine-resistant Hepatitis B virus harboring L180M/M204V mutant infected in human HepG2.2.15 cells assessed as inhibition of extracellular HBV DNA replication at 10 uM supplemented with fresh medium containing compound every 3 days for 6 days measured post-last dose by FQ-PCR analysis relative to control. In kind it is functional. The method in brief:
as §3

Data set [18] deals with Hepatitis B virus. The experiment in a line: Antiviral activity against lamivudine-resistant Hepatitis B virus harboring L180M/M204V mutant infected in human HepG2.2.15 cells assessed as inhibition of extracellular HBV DNA replication at 40 uM supplemented with fresh medium containing compound every 3 days for 9 days measured post-last dose by FQ-PCR analysis relative to control. It is filed as functional. Put shortly: as §3

As to `C[C@@]1(F)[C@H](O)[C@@H](CO)O[C@H]1n1nnc2c(Nc3ccc(Cl)cc3F)ncnc21`, the “inhibition (INH)” value in [1] was found to be 7.7%; in [3] it was 31.8%; in data set [5] it was 7.7%; in data set [6] it was 76.4%; in [7], 31.6%; in data set [8] it was 39.7%. Further, the “inhibition (INH)” value in data set [9] worked out at 82.5%; in data set [10], 65.2%; in data set [11], 61.1%; in [12], 47%; in data set [13] it was 31.1%; in [15], 32.1%. The “inhibition (INH)” value was found to be 66.3% in data set [16], 27.4% in [17] and 83.6% in data set [18]. The CC50 at 72 h in data set [2] was determined as 409 µM. This molecule also displayed a CC50 at 216 h in data set [4] of 245 µM. For the same molecule, the inhibition at 40 µM in data set [14] is 45.2%.
